Bioassay records as filed in PubChem.
In the library only some 2.5% were active in any assay of this set; here they are far more common.
SR-BI uptake up: activators of SR-BI mediated DiI-HDL uptake, primary screen, ldlA[mSR-BI] CHO cells, DiI fluorescence; AID 504775, 2011; activation, % at 12.5 µM; 3 h; 100 = double the neutral-control signal; actives 0.096% (n = 320,000);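 active means mean replicate activation of at least 60% and every replicate at or above 60%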
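system = CHO ldlA[mSR-BI] cells, LDL receptor-null, SR-BI overexpressing | medium = Ham's F12 with 0.5% BSA, HEPES 25 mM, pH 7.4 | probe or stimulus = DiI-HDL 10 µg/mL | compound dosing = single-point compound dose | incubation = compound exposure 3 h, 37 °C | technique = DiI fluorescence, bottom read | read-out = cell-associated DiI fluorescence as measure of HDL uptake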
H9c2 TAG inh: inhibitors of triacylglycerol accumulation, primary screen, cell-based, uHTS, fluorescence, H9c2; H9c2 cells, Nile Red lipid (TAG) fluorescence; cells loaded with 200 µM oleic acid; inhibition, % at 12.5 µM; actives 0.66% (n = 230,000); AID 651582, 2012;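 active means pattern-corrected inhibition of lipid staining of at least 50% with the nuclear-stain viability signal not falling by more than 50%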
SR-BI HDL uptake: inhibitors of SR-BI mediated HDL lipid uptake, primary screen, ldlA[mSR-BI] cells, fluorescence, single point | Scavenger receptor class B member 1 (Mus musculus), Q61009 | ldlA[mSR-BI] CHO cells, DiI-HDL uptake fluorescence, 3 h | inhibition, % at 12.5 µM | actives 0.96% (n = 320,000) | AID 488896, 2010;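 active means mean replicate inhibition of at least 70% and a set share of replicates each scoring 70 or more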
Target sequence (Q61009 whole entry, looked up): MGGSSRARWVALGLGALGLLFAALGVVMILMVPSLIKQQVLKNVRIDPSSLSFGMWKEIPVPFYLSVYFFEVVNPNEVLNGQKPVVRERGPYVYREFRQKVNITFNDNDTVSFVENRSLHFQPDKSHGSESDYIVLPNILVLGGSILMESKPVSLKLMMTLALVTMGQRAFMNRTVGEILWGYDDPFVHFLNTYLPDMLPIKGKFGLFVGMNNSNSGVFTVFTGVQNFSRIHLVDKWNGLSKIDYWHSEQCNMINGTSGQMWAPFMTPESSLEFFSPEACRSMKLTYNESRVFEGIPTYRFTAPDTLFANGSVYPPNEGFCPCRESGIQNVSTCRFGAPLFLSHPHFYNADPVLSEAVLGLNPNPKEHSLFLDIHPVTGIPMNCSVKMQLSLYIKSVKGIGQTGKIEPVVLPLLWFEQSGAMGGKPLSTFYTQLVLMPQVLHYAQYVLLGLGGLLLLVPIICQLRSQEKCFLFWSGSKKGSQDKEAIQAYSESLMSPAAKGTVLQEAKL
Vif imaging: HIV Vif self-association inhibitors, primary screen, imaging, HEK293T, single point; HEK293T cells, Vif self-association by quenched fluorescence, 24 h; inhibition, % at 7.49 µM; actives 0.35% (n = 340,000); AID 602346, 2012; in the data active means inhibition above about 50%, passing the limit was not always enough
SMARCA2 act: SMARCA2 (BRM) function activators, primary screen, cell-based, luminescence, high throughput. MG213 cells, MMTV-luciferase reporter, dexamethasone, overnight. activation, % at 9.1 µM. actives 1% (n = 370,000); in the data active means activation above about 7.8%
SMARCA2 conf: SMARCA2 (BRM) function activators, confirmation, cell-based, luminescence, triplicate; shares compounds with SMARCA2 act; MG213 cells, MMTV-luciferase with dexamethasone, overnight; MG213 cells expressing E1A, Rb sequestered; DMSO wells 0%, reference activator 100%; activation, % at 9.1 µM; actives 30% (n = 3,500);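 active means activation above its plate's cutoff, the mean activation of tested wells plus 3 SD, cut at about 7.9% in these data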
VP16 Luc act: GAL4-VP16 luciferase reporter activation, counter-screen for SMARCA2 (BRM) activator project, cell-based, pG5luc, luminescence, high throughput; AID 686939, 2013; HEK293 GAL4-VP16 pG5luc reporter; scaled: DMSO wells 0%, SAHA wells 100%; actives 41% (n = 3,500); shares compounds with SMARCA2 act; activation, % at 9.1 µM;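 active means activation above the solvent-only control well mean plus 3 SD, averaged across control plates, cut at about 5.2% in these data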
Large screens that a line does not name were inactive (follow-up assays come after a bar, where shown).

C=CS(=O)(=O)c1sc(Cl)c(N2CCOCC2)c1[N+](=O)[O-]	SMARCA2 act 11 | SMARCA2 conf inactive | VP16 Luc act inactive
N#Cc1c(/N=C/N2CCOCC2)sc2c1CCCCC2	SMARCA2 act 18 | SMARCA2 conf inactive | VP16 Luc act 12
Cc1ccc(C(C(=O)NC2CCCC2)N(CCCO)C(=O)Cn2nnc(-c3ccc(C)o3)n2)cc1 (stereo not given)	none (no result: SR-BI uptake up, H9c2 TAG inh, SR-BI HDL uptake)
Nc1ccn([C@@H]2O[C@H](C(=O)N[C@H](Cc3ccccc3)C(=O)Nc3ccc4scnc4c3)[C@@H](O)[C@H]2O)c(=O)n1	none (no result: SR-BI uptake up, H9c2 TAG inh, SR-BI HDL uptake, Vif imaging)
Cc1cc(Cl)ccc1OCC(=O)NNC(=O)c1cccnc1	none
O=C(NCCC1=CCCCC1)C1CCCN(S(=O)(=O)c2cccnc2)C1 (stereo not given)	none
S=c1[nH]ccn1Cc1ccccc1	SMARCA2 act 8.9 | SMARCA2 conf inactive | VP16 Luc act inactive
CCOC(=O)c1c(C)[nH]c(C)c1S(=O)(=O)NCCc1ccc(SC)cc1	SMARCA2 act 12 (no result: H9c2 TAG inh) | SMARCA2 conf inactive | VP16 Luc act inactive
Cc1cc(-c2cc(NC(=O)Cc3c[nH]c4ccccc34)ccc2Nc2cccnc2)ccc1F	none (no result: SR-BI uptake up, H9c2 TAG inh, SR-BI HDL uptake, Vif imaging)
CCc1sc(NC(=O)CN2CCOCC2)nc1-c1ccccc1	SMARCA2 act 8.7 (no result: H9c2 TAG inh) | SMARCA2 conf inactive | VP16 Luc act inactive
CC(C)(C)NC(=O)C(=O)N/N=C/c1ccc(Br)cc1	none
Cc1cccc(CN2CCN(c3ccccn3)CC2)c1	none (no result: H9c2 TAG inh)
O=C(O)c1cccnc1Sc1ccc(Br)cc1	none (no result: SR-BI uptake up, H9c2 TAG inh, SR-BI HDL uptake)
N#Cc1ccc(Cn2ccc3ccc(-c4ccc5ccn(C(=O)C6CC6)c5c4)cc32)cc1	none (no result: SR-BI uptake up, H9c2 TAG inh, SR-BI HDL uptake, Vif imaging)
Cc1ccc(NC(=O)CSc2nnc(-c3cnccn3)n2Cc2ccco2)cc1	SMARCA2 act 23 (no result: H9c2 TAG inh) | SMARCA2 conf inactive | VP16 Luc act inactive
Cc1cc(C(=O)Nc2ccccc2)oc1C	SMARCA2 act 9.0 | SMARCA2 conf inactive | VP16 Luc act 11
O=c1c2ccccc2oc2c1oc1ccccc12	SMARCA2 act 14 | SMARCA2 conf inactive | VP16 Luc act 9.0
Cc1ccc2nc(N3C(=O)C(O)=C(C(=O)c4ccco4)C3c3cccs3)sc2c1 (stereo not given)	SMARCA2 act 12 (no result: H9c2 TAG inh) | SMARCA2 conf inactive | VP16 Luc act 10
COC(=O)[C@]12C[C@H](CC(=O)N3CCC(c4ccccc4)CC3)C(=O)N(Cc3ccccc3)C1=C[C@H](C1CCCC1)O[C@@H]2C	none (no result: SR-BI uptake up, H9c2 TAG inh, SR-BI HDL uptake, Vif imaging)
Cc1ccc(C(=O)NC2CCCCN(Cc3cccc(F)c3)C2=O)cc1 (stereo not given)	none (no result: SR-BI uptake up, H9c2 TAG inh, SR-BI HDL uptake, Vif imaging)
COc1ccc(CC(=O)N/N=C/c2cccs2)cc1OC	none (no result: H9c2 TAG inh)
COc1cccc(N2CCN(c3ccc4nnc(CCC(=O)N5CCC(C)CC5)n4n3)CC2)c1	none (no result: H9c2 TAG inh)
COc1cc2nc(N(C)C)nc(N)c2cc1OC	SMARCA2 act 13 | SMARCA2 conf 28 | VP16 Luc act inactive
Cc1cc2nc(-c3ccc(SCC(=O)N4CCOCC4)nc3)[nH]c2cc1C	none (no result: H9c2 TAG inh)
C(=N\Nc1ncnc2ccccc12)/c1ccccc1	SMARCA2 act 9.2 | SMARCA2 conf 11 | VP16 Luc act 9.1
COc1ccc(C(CC(=O)N2CCCCC2)c2c(O)cc(OC)cc2OC)cc1 (stereo not given)	none
COc1cc2nc(Nc3ccc(F)cc3)nc(N)c2cc1OC	none (no result: H9c2 TAG inh)
Clc1ccc(/C=N/Nc2nc(Cl)nc3ccccc23)cc1	SMARCA2 act 12 (no result: SR-BI uptake up, SR-BI HDL uptake) | SMARCA2 conf inactive | VP16 Luc act inactive
Cc1nc2c(sc3nc(N4CCOCC4)c4c(c32)CC(C)(C)OC4)c(-c2ccc(Cl)cc2)c1C(=O)O	SMARCA2 act 8.4 (no result: SR-BI uptake up, SR-BI HDL uptake) | SMARCA2 conf inactive | VP16 Luc act inactive
CCSc1nnc(CCNC(=O)OC(C)(C)C)o1	SMARCA2 act 9.5 | SMARCA2 conf inactive | VP16 Luc act inactive
